Results gathered from unrelated publications.
Protocols differ between the studies behind these lines.
Cell line: K562
Effect on: cell growth or viability

Compound | test | setting | IC50 [µM]
COc1cccc2c1C(=O)c1c(O)c3c(c(O)c1C2=O)C[C@@](O)(C(=O)CO)C[C@@H]3O[C@H]1C[C@H](N)[C@H](O)[C@H](C)O1 |  |  | 0.13
Cc1sc2c(c1C)C(c1ccc(Cl)cc1)=N[C@@H](CC(=O)NCCCCNC(=O)COc1cccc3c1C(=O)N(C1CCC(=O)NC1=O)C3=O)c1nnc(C)n1-2 (some centres unmarked) | CCK-8 | 72 h | 0.73
O=C(NO)c1ccc(Cn2cnc3c(Nc4ccc(F)c(Cl)c4)ncnc32)cc1 | MTT | 72 h | 7.35
CC(C)=CCc1ncc(/C=C2\NC(=O)[C@H](C(C)C)NC2=O)[nH]1 | MTT |  | > 15
COc1ccc(Nc2ncnc3c2ncn3Cc2ccc(C(=O)NO)cc2)cc1 | MTT | 72 h | 3.7
N/C(=N\O)c1ccc(-c2cc(CNc3cccc4cccnc34)on2)cc1 | MTS | 72 h | 86.6
CN1CCC(NC2CCc3[nH]c4c(C(N)=O)ccc(-c5ccccc5Cl)c4c3C2)CC1 (centres unmarked) |  | 96 h | 0.0214
c1ccc(-c2cc(CNc3cccc4cccnc34)on2)nc1 | MTS | 72 h | 79.7
O=C(NO)c1ccc(Cn2cnc3c(Nc4ccc(Cl)cc4)ncnc32)cc1 | MTT | 72 h | 13.8
O=c1cc(OCc2cc(-c3ccc(C(F)(F)F)cc3)no2)c2ccccc2o1 | MTS | 72 h | > 100
C=CC(C)(C)c1[nH]cnc1/C=C1/NC(=O)[C@H](C(C)C)NC1=O | MTT |  | 1.77
